pIC50: −log10 of the molar value.
Columns and labels:
[1] = test system: K562; test: Induction of apoptosis in human K562 cells after 48 hrs by annexinV and propidium iodide staining based flow cytometry; format: functional, cell-based; conditions: K562, 48 h
Summary of the method: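 After 48 h drug exposure, 1×10^6 cells were washed in PBS and spun at 200×g for 5 min. They were stained with FITC-annexin V plus propidium iodide for 15 min at 20 °C and annexin V-positive cells counted by flow cytometry. Apoptosis was also scored morphologically with acridine orange/ethidium bromide, counting at least 300 cells. AC50 is the concentration inducing apoptosis in 50% of cells; mean ± SE from two to three experiments.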

[2] = target: T1, Signal transducer and activator of transcription 5A (Homo sapiens) (UniProt P42229); test: Inhibition of STAT5 phosphorylation in human K562 cells at 3 uM after 24 hrs by flow cytometry (reference value: 315.56); format: cell-based
T1 sequence (whole entry): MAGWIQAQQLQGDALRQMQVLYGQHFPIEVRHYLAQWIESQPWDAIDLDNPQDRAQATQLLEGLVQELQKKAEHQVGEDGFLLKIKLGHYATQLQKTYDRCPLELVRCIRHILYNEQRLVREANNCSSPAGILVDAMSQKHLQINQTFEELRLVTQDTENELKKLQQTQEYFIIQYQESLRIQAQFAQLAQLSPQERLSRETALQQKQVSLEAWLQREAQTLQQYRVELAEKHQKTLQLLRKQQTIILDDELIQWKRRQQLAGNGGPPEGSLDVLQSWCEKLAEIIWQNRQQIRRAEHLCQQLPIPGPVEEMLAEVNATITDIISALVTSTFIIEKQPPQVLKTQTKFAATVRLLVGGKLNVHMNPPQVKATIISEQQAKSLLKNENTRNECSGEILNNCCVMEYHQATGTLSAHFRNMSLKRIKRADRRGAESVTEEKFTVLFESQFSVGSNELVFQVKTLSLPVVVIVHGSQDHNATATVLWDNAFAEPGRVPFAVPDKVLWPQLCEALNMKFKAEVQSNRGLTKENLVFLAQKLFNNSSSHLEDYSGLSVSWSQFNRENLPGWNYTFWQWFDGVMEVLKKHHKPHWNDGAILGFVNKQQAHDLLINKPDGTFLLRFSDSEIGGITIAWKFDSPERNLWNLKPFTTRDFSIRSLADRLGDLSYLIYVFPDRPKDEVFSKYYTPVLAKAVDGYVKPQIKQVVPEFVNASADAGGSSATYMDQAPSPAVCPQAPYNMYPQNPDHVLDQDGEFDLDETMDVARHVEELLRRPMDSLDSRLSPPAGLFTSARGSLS
Summary of the method: (§1)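 After 24 h exposure, about 1×10^6 K562 cells were PBS-washed and fixed/permeabilised for 20 min at 4 °C. They were then stained for 30 min at 4 °C with PE-conjugated anti-pSTAT5 monoclonal antibody, with an isotype antibody as control. Median fluorescence was read by flow cytometry and compared with untreated cells stained for pSTAT5.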

[3] = test system: K562; test: Antiproliferative activity against human K562 cells after 48 hrs by trypan blue dye exclusion assay; format: functional, cell-based; conditions: K562, 48 h
[4] = test system: K562; test: Cell cycle arrest in human K562 cells assessed as accumulation at G1 phase at 3 uM for 24 hrs by propidium iodide staining based flow cytometry (reference value: 39.27%); format: functional
Summary of the method: (§2)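 K562 cells in RPMI 1640 with 10% FCS, penicillin/streptomycin and L-glutamine, 5% CO2, 37 °C; exposed 24 h. Cells washed in ice-cold PBS, resuspended at 1×10^6/mL in hypotonic solution of propidium iodide 50 µg/mL in 0.1% sodium citrate plus 0.03% nonidet P-40 for 30 min. DNA content read as single-parameter flow cytometry histograms; phase distribution modelled.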

[5] = test system: K562; test: Cell cycle arrest in human K562 cells assessed as accumulation at S-phase at 3 uM for 24 hrs by propidium iodide staining based flow cytometry (reference value: 47.84%); format: functional; summary of the method: as §2
[6] = test system: K562; test: Cell cycle arrest in human K562 cells assessed as accumulation at G2M-phase at 3 uM for 24 hrs by propidium iodide staining based flow cytometry (reference value: 12.89%); format: functional; summary of the method: as §2
[7] = target: T1, Signal transducer and activator of transcription 5A (Homo sapiens); test: Inhibition of STAT5 phosphorylation in human K562 cells at 2 uM after 24 hrs by flow cytometry (reference value: 315.56); format: cell-based; summary of the method: as §1
[8] = target: Tubulin (Bos taurus, UniProt Q6B856+Q862L2+Q862F3); test: Inhibition of bovine brain tubulin polymerization by spectrophotometry
Summary of the method: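 Bovine brain tubulin (10 µM) was pre-incubated with varying compound concentrations in glutamate buffer at 30 °C, then cooled to 0 °C. GTP was added ([…] final) and the mixture warmed to 30 °C. Assembly was followed by turbidity at 350 nm.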

[9] = organism: Bos taurus; test: Inhibition of [3H]colchicine binding to bovine tubulin at 5 uM by DEAE-cellulose filter method
Summary of the method: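 Reaction mixtures contained 1 µM tubulin, 5 µM [3H]colchicine and 5 µM test compound. Result is given as % inhibition of colchicine binding ± SD.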

[10] = test system: K562; test: Cell cycle arrest in human K562 cells assessed as accumulation at G1 phase at 2 uM for 24 hrs by propidium iodide staining based flow cytometry (reference value: 39.27%); format: functional
Summary of the method: (§3)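 K562 cells were exposed to compound for 24 h. They were then washed in ice-cold PBS and resuspended at 1×10^6/mL in a hypotonic solution of propidium iodide 50 µg/mL in 0.1% sodium citrate with 0.03% NP-40. After 30 min, DNA content was read by flow cytometry as single-parameter histograms and cell cycle phase distribution (%) was modelled.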

[11] = test system: K562; test: Cell cycle arrest in human K562 cells assessed as accumulation at S-phase at 2 uM for 24 hrs by propidium iodide staining based flow cytometry (reference value: 47.84%); format: functional; summary of the method: as §3
[12] = test system: K562; test: Cell cycle arrest in human K562 cells assessed as accumulation at G2M-phase at 2 uM for 24 hrs by propidium iodide staining based flow cytometry (reference value: 12.89%); format: functional; summary of the method: as §3
[13] = test system: K562; test: Cell cycle arrest in human K562 cells assessed as accumulation at G2M-phase at 5 uM for 24 hrs by propidium iodide staining based flow cytometry (reference value: 12.89%); format: functional; summary of the method: as §3
[14] = target: T1, Signal transducer and activator of transcription 5A (Homo sapiens); test: Inhibition of STAT5 phosphorylation in human K562 cells at 5 uM after 24 hrs by flow cytometry (reference value: 315.56); format: cell-based; summary of the method: as §1
[15] = test system: K562; test: Cell cycle arrest in human K562 cells assessed as accumulation at G1 phase at 5 uM for 24 hrs by propidium iodide staining based flow cytometry (reference value: 39.27%); format: functional; summary of the method: as §3
[16] = test system: K562; test: Cell cycle arrest in human K562 cells assessed as accumulation at S-phase at 5 uM for 24 hrs by propidium iodide staining based flow cytometry (reference value: 47.84%); format: functional; summary of the method: as §3
[17] = target: T1, Signal transducer and activator of transcription 5A (Homo sapiens); test: Inhibition of STAT5 phosphorylation in human K562 cells at 0.75 uM after 24 hrs by flow cytometry (reference value: 315.56); format: cell-based; summary of the method: as §1
[18] = test system: K562; test: Cell cycle arrest in human K562 cells assessed as accumulation at G1 phase at 0.75 uM for 24 hrs by propidium iodide staining based flow cytometry (reference value: 39.27%); format: functional; summary of the method: as §3
[19] = test system: K562; test: Cell cycle arrest in human K562 cells assessed as accumulation at S-phase at 0.75 uM for 24 hrs by propidium iodide staining based flow cytometry (reference value: 47.84%); format: functional; summary of the method: as §3
[20] = test system: K562; test: Cell cycle arrest in human K562 cells assessed as accumulation at G2M-phase at 0.75 uM for 24 hrs by propidium iodide staining based flow cytometry (reference value: 12.89%); format: functional; summary of the method: as §3
[21] = target: T1, Signal transducer and activator of transcription 5A (Homo sapiens); test: Inhibition of STAT5 phosphorylation in human K562 cells at 3 uM after 24 hrs by flow cytometry relative to control; format: cell-based; summary of the method: as §1

With `Cc1ccc(NC(=O)c2ccc(CN3CCN(C)CC3)cc2)cc1Nc1nccc(-c2cccnc2)n1` [IMATINIB] the AC50 [1] was 680 nM.

Work on `COc1cc(C(=O)c2sc3cc(C)ccc3c2NC(=O)CI)cc(OC)c1OC` yielded a Flu intensity [2] of 200, a pIC50 [3] of 6.00 and an AC50 [1] of 4700 nM. For the same compound, the Activity [4] was 41.47%, the Activity [5] was 27.66% and the Activity [6] was 30.87%.

`COc1ccc(C(=O)c2oc3ccccc3c2NC(=O)CI)cc1` was tested, and the pIC50 [3] was 5.54 and the AC50 [1] was 6800 nM.

In the case of `COc1cc(C(=O)c2c(NC(=O)CI)c3cccc(OC)c3n2C)cc(OC)c1OC`, the Flu intensity [7] was 58.2, the IC50 [8] was 2000 nM and the inhibition [9] was 38%. For the same compound, the pIC50 [3] was 6.10, the AC50 [1] was 4600 nM and the Activity [10] was 77.64%. It also gave an Activity [11] of 19.55% and an Activity [12] of 2.81%.

`O=C(CI)Nc1c(C(=O)c2ccccc2)oc2ccccc12` gave an Activity [13] of 11.4%, a Flu intensity [14] of 103 and an IC50 [8] of over 20000 nM. It also gave a pIC50 [3] of 6.00, an AC50 [1] of 5900 nM and an Activity [15] of 68.32%. The Activity [16] was 20.28%.

`COc1cc(C(=O)c2cc3cc(NC(=O)CI)cc(OC)c3o2)cc(OC)c1OC` showed a Flu intensity [17] of 316, a pIC50 [3] of 6.40 and an AC50 [1] of 2200 nM. The Activity [18] was 34.66%, the Activity [19] was 57.32% and the Activity [20] was 8.02%.

Compound `COc1cc(C(=O)c2cc3cc(NC(=O)CI)cc(OC)c3s2)cc(OC)c1OC` has a Flu intensity [7] of 201, a pIC50 [3] of 6.11 and an AC50 [1] of 3700 nM. For the same compound, the Activity [10] was 19.94%, the Activity [11] was 33.7% and the Activity [12] was 45.36%.

`COc1ccc2oc(C(=O)c3cc(OC)c(OC)c(OC)c3)c(NC(=O)CI)c2c1` was tested, and the pIC50 [3] was 5.49 and the AC50 [1] was 7800 nM.

`COc1cc(C(=O)c2cc3ccc(NC(=O)CI)cc3o2)cc(OC)c1OC` showed a Flu intensity [2] of 289, a pIC50 [3] of 6.22 and an AC50 [1] of 2900 nM. The Activity [4] was 37.06%, the Activity [5] was 51.3% and the Activity [6] was 11.1%.

Work on `COc1cc(C(=O)c2c(NC(=O)CI)c3ccccc3n2C)cc(OC)c1OC` yielded a pIC50 [3] of 5.37 and an AC50 [1] of 8200 nM.

Compound `COc1cc(C(=O)c2[nH]c3ccccc3c2NC(=O)CI)cc(OC)c1OC` has a Flu intensity [2] of 222, an inhibition [21] of 30% and a pIC50 [3] of 6.30. The AC50 [1] was 2400 nM, the Activity [4] was 31.82% and the Activity [5] was 57.79%. The Activity [6] was 9.39%.

Reference: ChEMBL document CHEMBL3745692, “Novel iodoacetamido benzoheterocyclic derivatives with potent antileukemic activity are inhibitors of STAT5 phosphorylation” (Eur J Med Chem, 2016)
